The values below come from BindingDB's records for doi:10.1016/s0960-894x(03)00033-7 (Astrazeneca R&D, 2003).

Experiment [1] concerns the target Delta-type opioid receptor (Homo sapiens, UniProt P41143). The experiment in a line: ChEBML_145338. The text has this:
Inhibition of [125I]deltorphin binding to human delta opioid receptor from membranes of HEK293 cells

The next experiment concerns the target Mu-type opioid receptor (Homo sapiens, UniProt P35372). The experiment can be described thus: Inhibition of [125I]Enkephalin binding to human mu opioid receptor from membranes of HEK293 cells. In a few lines: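 Filter binding on membranes of HEK293 cells overexpressing human mu opioid receptor, measuring displacement of [125I]-Enkephalin. IC50 came from full dose–response curves on purified material, in single determinations.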

A value given as a limit tells only on which side of the number the result lay.

Delta-type opioid receptor, sequence (P41143 whole entry): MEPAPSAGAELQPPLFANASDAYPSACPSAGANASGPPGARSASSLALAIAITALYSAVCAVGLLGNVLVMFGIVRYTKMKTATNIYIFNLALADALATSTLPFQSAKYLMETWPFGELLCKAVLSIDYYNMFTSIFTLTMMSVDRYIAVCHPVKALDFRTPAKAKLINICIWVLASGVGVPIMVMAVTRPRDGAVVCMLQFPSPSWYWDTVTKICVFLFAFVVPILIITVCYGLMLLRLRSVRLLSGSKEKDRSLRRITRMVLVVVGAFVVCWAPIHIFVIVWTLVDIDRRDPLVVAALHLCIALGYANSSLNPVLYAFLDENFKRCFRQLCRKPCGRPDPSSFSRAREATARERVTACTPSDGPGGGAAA
Mu-type opioid receptor, sequence (P35372 whole entry): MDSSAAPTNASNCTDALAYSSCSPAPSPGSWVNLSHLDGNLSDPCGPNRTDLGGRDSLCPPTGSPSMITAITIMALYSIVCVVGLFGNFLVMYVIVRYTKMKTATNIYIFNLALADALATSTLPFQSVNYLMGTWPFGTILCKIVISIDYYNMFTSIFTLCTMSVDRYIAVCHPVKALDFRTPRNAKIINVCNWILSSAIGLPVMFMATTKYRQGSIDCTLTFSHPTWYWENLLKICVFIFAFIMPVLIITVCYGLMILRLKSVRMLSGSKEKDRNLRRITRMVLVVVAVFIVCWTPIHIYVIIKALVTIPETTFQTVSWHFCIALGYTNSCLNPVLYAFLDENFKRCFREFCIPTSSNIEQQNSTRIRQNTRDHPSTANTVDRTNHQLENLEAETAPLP

As a reminder, the IC50 is the midpoint of a concentration-inhibition curve. With `O=c1c(-c2ccccc2)cccn1C(CN1CCCC1)c1ccccc1` (configuration not stated) [3-Phenyl-1-(1-phenyl-2-pyrrolidin-1-yl-ethyl)-1H-pyridin-2-one], the IC50 (in experiment [1]; on Mu-type opioid receptor) was above 10 µM in each case.
